Assay results taken from ChEMBL document CHEMBL3414425, “Synthesis and biological evaluation of new imidazo[2,1-b][1,3,4]thiadiazole-benzimidazole derivatives” (Eur J Med Chem, 2015).
≈ marks a conversion by molar mass, not a printed value. Calls of active or inactive are those of the source. The rule behind the calls is not given here.

Tests used:
[1] = system: Chrysosporium keratinophilum; assay: Antifungal activity against Chrysosporium keratinophilum at 0.5 mg/ml incubated for 3 days; assay type: functional; details: for zone of inhibition at 500 µg/mL: 72 h, read-out: IZ
Summary of the method: (§1)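 Well plate method on potato dextrose agar. Fungal stock suspended in distilled water with Tween 80 and swabbed over plates. Samples in DMSO at 1 and 0.5 mg/mL added to wells, incubated 25 °C for 3 days, then scored for inhibition zones; fluconazole standard.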

Salmonella typhi [2] = assay: Antibacterial activity against Salmonella typhi at 1 mg/ml incubated for 18 hrs by well plate technique; assay type: functional, Salmonella enterica subsp. enterica serovar Typhi; details: for zone of inhibition at 1000 µg/mL: Salmonella enterica, read-out: DIZ; for diameter of the inhibition zone (DIZ): Salmonella enterica subsp. enterica serovar Typhi
Summary of the method: (§2)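 Well diffusion on nutrient agar; strains kept on nutrient agar at 37 °C, grown statically in nutrient broth 18-24 h at 37 °C, diluted in saline, 0.1 ml spread per plate. Compounds in DMSO at 1 and 0.5 mg/mL added to cork-bored wells; 18 h at 37 °C. Inhibition zone diameter measured, DMSO value subtracted; triplicate; streptomycin reference.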

[3] = system: Chrysosporium keratinophilum; assay: Antifungal activity against Chrysosporium keratinophilum at 1 mg/ml incubated for 3 days; assay type: functional; details: for zone of inhibition at 1000 µg/mL: 72 h, read-out: IZ; summary of the method: as §1
Pseudomonas aeruginosa [4] = assay: Antibacterial activity against Pseudomonas aeruginosa at 0.5 mg/ml incubated for 18 hrs by well plate technique; assay type: functional; details: for zone of inhibition at 500 µg/mL: read-out: DIZ
Summary of the method: (§3)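 Bacteria kept on nutrient agar at 37 °C, grown statically in nutrient broth (start ~10-100 cfu/mL) at 37 °C for 18-24 h. Suspensions diluted in saline and spread on nutrient agar, then wells cut with a cork borer. Compound in DMSO at 1 or 0.5 mg/mL added to wells, 37 °C, 18 h. Inhibition zone diameter measured minus DMSO value; triplicate; streptomycin standard.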

Salmonella typhi [5] = assay: Antibacterial activity against Salmonella typhi at 0.5 mg/ml incubated for 18 hrs by well plate technique; assay type: functional, Salmonella enterica subsp. enterica serovar Typhi; details: for zone of inhibition at 500 µg/mL: Salmonella enterica, read-out: DIZ; for diameter of the inhibition zone (DIZ): Salmonella enterica subsp. enterica serovar Typhi; summary of the method: as §2
Aspergillus flavus [6] = assay: Antifungal activity against Aspergillus flavus at 1 mg/ml incubated for 3 days; assay type: functional; details: for zone of inhibition at 1000 µg/mL: 72 h, read-out: IZ; summary of the method: as §1
Staphylococcus aureus [7] = assay: Antibacterial activity against Staphylococcus aureus at 1 mg/ml incubated for 18 hrs by well plate technique; assay type: functional; details: for zone of inhibition at 1000 µg/mL: read-out: DIZ; summary of the method: as §3
[8] = Cytotoxicity against African green monkey Vero cells assessed as growth inhibition at 62.5 ug/ml after 72 hrs by MTT assay; assay type: cell-based; details: chlorocebus sabaeus, read-out: GI
Summary of the method: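 Vero cells grown in MEM + 10% FBS at 37 °C, 5% CO2. Seeded ~10,000 cells/well, 24 h to a partial monolayer. Compounds in DMSO diluted in MEM + 2% FBS (1 mg/ml stock, two-fold dilutions) for 72 h. MTT 3 h, formazan dissolved in propanol, A540. % inhibition = 100 − (mean OD test/mean OD control × 100).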

[9] = system: Mycobacterium tuberculosis; assay: Antitubercular activity against Mycobacterium tuberculosis H37Rv ATCC 27294/XDR-TB incubated for 28 days by agar dilution method; assay type: functional; details: 672 h
Summary of the method: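 Agar dilution: two-fold dilutions in Middlebrook 7H11 agar with OADC. Inoculum from fresh 7H11/OADC slants adjusted to 1 mg/mL wet weight in 0.05% Tween 80 saline, diluted 10^-2 (~10⁷ cfu/mL); 5 µL spotted per tube. Incubated 37 °C; MIC, lowest concentration fully inhibiting growth, read after 28 days, in triplicate.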

[10] = Antioxidant activity assessed as DPPH radical scavenging activity incubated for 10 mins by UV-visible spectrometry; assay type: physicochemical
Summary of the method: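 DPPH free-radical scavenging; absorbance read at 517 nm against a methanol blank. % scavenging = (A control − A sample)/A control × 100.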

Escherichia coli [11] = assay: Antibacterial activity against Escherichia coli at 1 mg/ml incubated for 18 hrs by well plate technique; assay type: functional; details: for zone of inhibition at 1000 µg/mL: read-out: DIZ; summary of the method: as §3
Escherichia coli [12] = assay: Antibacterial activity against Escherichia coli at 0.5 mg/ml incubated for 18 hrs by well plate technique; assay type: functional; details: for zone of inhibition at 500 µg/mL: read-out: DIZ; summary of the method: as §3
Candida albicans [13] = assay: Antifungal activity against Candida albicans at 1 mg/ml incubated for 3 days; assay type: functional; details: for zone of inhibition at 1000 µg/mL: 72 h, read-out: IZ; summary of the method: as §1
Candida albicans [14] = assay: Antifungal activity against Candida albicans at 0.5 mg/ml incubated for 3 days; assay type: functional; details: for zone of inhibition at 500 µg/mL: 72 h, read-out: IZ; summary of the method: as §1
Aspergillus flavus [15] = assay: Antifungal activity against Aspergillus flavus at 0.5 mg/ml incubated for 3 days; assay type: functional; details: for zone of inhibition at 500 µg/mL: 72 h, read-out: IZ; summary of the method: as §1
Pseudomonas aeruginosa [16] = assay: Antibacterial activity against Pseudomonas aeruginosa at 1 mg/ml incubated for 18 hrs by well plate technique; assay type: functional; details: for zone of inhibition at 1000 µg/mL: read-out: DIZ; summary of the method: as §3
Staphylococcus aureus [17] = assay: Antibacterial activity against Staphylococcus aureus at 0.5 mg/ml incubated for 18 hrs by well plate technique; assay type: functional; details: for zone of inhibition at 500 µg/mL: read-out: DIZ; summary of the method: as §3

Structure (SMILES) | inhibition zone (IZ) [1] | zone of inhibition at 1000 µg/mL (Salmonella typhi [2]) [mm] | inhibition zone (IZ) [3] | zone of inhibition at 500 µg/mL (Pseudomonas aeruginosa [4]) [mm] | zone of inhibition at 500 µg/mL (Salmonella typhi [5]) [mm] | zone of inhibition at 1000 µg/mL (Staphylococcus aureus [7]) [mm] | inhibition at 72 h, 62.5 ug/ml [8] [%] | MIC [9] [µg/mL] | inhibition (INH) [10] [%] | zone of inhibition at 1000 µg/mL (Escherichia coli [11]) [mm] | zone of inhibition at 500 µg/mL (Escherichia coli [12]) [mm] | inhibition zone (IZ) (Candida albicans [14]) | zone of inhibition at 1000 µg/mL (Pseudomonas aeruginosa [16]) [mm] | zone of inhibition at 500 µg/mL (Staphylococcus aureus [17]) [mm] | zone of inhibition at 500 µg/mL [1] [mm] | zone of inhibition at 1000 µg/mL [3] [mm] | zone of inhibition at 1000 µg/mL (Aspergillus flavus [6]) [mm] | zone of inhibition at 1000 µg/mL (Candida albicans [13]) [mm] | zone of inhibition at 500 µg/mL (Candida albicans [14]) [mm] | zone of inhibition at 500 µg/mL (Aspergillus flavus [15]) [mm] | also measured
Cc1ccc(-c2nn3c(-c4nc5ccccc5[nH]4)c(-c4ccc(Cl)cc4)nc3s2)cc1 | inactive | 4 | inactive | 3 | 2 | 3 | 13.3 | 3.12 (≈ 7.07 µM) | 18.8 | 4 | 2 | inactive | 6 | 2 | – | – | – | – | – | – | inhibition zone (IZ) (Aspergillus flavus [6]): inactive; inhibition zone (IZ) (Candida albicans [13]): inactive; inhibition zone (IZ) (Aspergillus flavus [15]): inactive
Cc1nn2c(-c3nc4ccccc4[nH]3)c(-c3ccc(F)cc3)nc2s1 | – | 2 | – | 2 | 1 | 2 | 10.6 | 6.25 (≈ 17.9 µM) | 19.9 | 4 | 3 | – | 3 | 1 | 3 | 4 | 3 | 2 | 1 | 2 | –
Cc1ccc(-c2nc3sc(-c4ccc(Cl)cc4)nn3c2-c2nc3ccccc3[nH]2)cc1 | – | 5 | – | 1 | 3 | 4 | 12.2 | 3.12 (≈ 7.07 µM) | 45.7 | 5 | 3 | – | 4 | 1 | 2 | 5 | 5 | 4 | 2 | 3 | –
COc1ccc(-c2nc3sc(-c4ccc(C)cc4)nn3c2-c2nc3cc(Cl)ccc3[nH]2)cc1 | – | 3 | – | 3 | 1 | 6 | 8.31 | 3.12 (≈ 6.62 µM) | 31.3 | 4 | 2 | – | 7 | 3 | 2 | 4 | 3 | 3 | 2 | 2 | –
Fc1ccc(-c2nc3sc(-c4ccc(Cl)cc4)nn3c2-c2nc3ccccc3[nH]2)cc1 | – | 3 | – | 5 | 1 | 7 | 10.7 | 3.12 (≈ 7.01 µM) | 21.7 | 5 | 3 | – | 8 | 3 | 3 | 4 | 4 | 3 | 1 | 2 | –
Cc1ccc(-c2nc3sc(-c4ccc(Cl)cc4)nn3c2-c2nc3cc([N+](=O)[O-])ccc3[nH]2)cc1 | inactive | – | inactive | – | – | – | 8.85 | 6.25 (≈ 12.8 µM) | 26.3 | – | – | inactive | – | – | – | – | – | – | – | – | diameter of the inhibition zone (DIZ) (Salmonella typhi [2]): inactive; diameter of the inhibition zone (DIZ) (Pseudomonas aeruginosa [4]): inactive; diameter of the inhibition zone (DIZ) (Salmonella typhi [5]): inactive; inhibition zone (IZ) (Aspergillus flavus [6]): inactive; diameter of the inhibition zone (DIZ) (Staphylococcus aureus [7]): inactive; diameter of the inhibition zone (DIZ) (Escherichia coli [11]): inactive; diameter of the inhibition zone (DIZ) (Escherichia coli [12]): inactive; inhibition zone (IZ) (Candida albicans [13]): inactive; inhibition zone (IZ) (Aspergillus flavus [15]): inactive; diameter of the inhibition zone (DIZ) (Pseudomonas aeruginosa [16]): inactive; diameter of the inhibition zone (DIZ) (Staphylococcus aureus [17]): inactive
COc1ccc(-c2nc3sc(C)nn3c2-c2nc3ccccc3[nH]2)cc1 | inactive | – | inactive | – | – | – | 7.1 | 6.25 (≈ 17.3 µM) | 21.4 | – | – | inactive | – | – | – | – | – | – | – | – | diameter of the inhibition zone (DIZ) (Salmonella typhi [2]): inactive; diameter of the inhibition zone (DIZ) (Pseudomonas aeruginosa [4]): inactive; diameter of the inhibition zone (DIZ) (Salmonella typhi [5]): inactive; inhibition zone (IZ) (Aspergillus flavus [6]): inactive; diameter of the inhibition zone (DIZ) (Staphylococcus aureus [7]): inactive; diameter of the inhibition zone (DIZ) (Escherichia coli [11]): inactive; diameter of the inhibition zone (DIZ) (Escherichia coli [12]): inactive; inhibition zone (IZ) (Candida albicans [13]): inactive; inhibition zone (IZ) (Aspergillus flavus [15]): inactive; diameter of the inhibition zone (DIZ) (Pseudomonas aeruginosa [16]): inactive; diameter of the inhibition zone (DIZ) (Staphylococcus aureus [17]): inactive
Cc1ccc(-c2nc3sc(C)nn3c2-c2nc3ccccc3[nH]2)cc1 | inactive | 6 | inactive | 2 | – | 5 | 5.03 | 3.12 (≈ 9.05 µM) | 28.6 | 5 | 2 | inactive | 3 | 3 | – | – | – | – | – | – | diameter of the inhibition zone (DIZ) (Salmonella typhi [5]): inactive; inhibition zone (IZ) (Aspergillus flavus [6]): inactive; inhibition zone (IZ) (Candida albicans [13]): inactive; inhibition zone (IZ) (Aspergillus flavus [15]): inactive
Cc1ccc(-c2nn3c(-c4nc5cc([N+](=O)[O-])ccc5[nH]4)c(-c4ccc(F)cc4)nc3s2)cc1 | – | 4 | – | 2 | 1 | 4 | 10.5 | 6.25 (≈ 13.3 µM) | 22.3 | 4 | 2 | – | 3 | 2 | 2 | 4 | 5 | 5 | 2 | 2 | –
COc1ccc(-c2nc3sc(-c4ccccc4)nn3c2-c2nc3cc([N+](=O)[O-])ccc3[nH]2)cc1 | – | 6 | – | 3 | 3 | 4 | – | 50 (≈ 107 µM) | 23.4 | 4 | 3 | inactive | 5 | 2 | 2 | 4 | 3 | 3 | – | 1 | –
Cc1ccc(-c2nc3sc(-c4ccc(Cl)cc4)nn3c2-c2nc3cc(Cl)ccc3[nH]2)cc1 | – | 3 | – | 3 | 2 | 3 | – | 25 (≈ 52.5 µM) | 31.9 | 4 | 2 | – | 4 | 3 | 2 | 3 | 3 | 4 | 3 | 2 | –
